Test results as given in ChEMBL document CHEMBL2439990, “Serendipity in drug-discovery: a new series of 2-(benzyloxy)benzamides as TRPM8 antagonists” (Bioorg Med Chem Lett, 2013).

How the values were obtained:
[1] = target: Transient receptor potential cation channel subfamily M member 8 (Homo sapiens, UniProt Q7Z2W7); experiment: Inhibition of human TRPM8 (unknown origin) expressed in HEK293 cells assessed as inhibition of WS12-induced Ca2+ elevation by FLIPR assay; assay type: cell-based
Outline: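 IC50 values plus modified Kb values computed from the geometric mean of agonist EC50 and slope. At least three independent experiments.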

[2] = Apparent intrinsic clearance in human liver microsomes; assay type: ADME, Microsome; conditions: read-out: CLH(app)
[3] = Lipophilicity, log D of the compound at pH 7.4; assay type: physicochemical; conditions: buffer
Rattus norvegicus = organism: Rattus norvegicus; experiment: Inhibition of rat calcium channel L-site diltiazem binding site at 10 uM
[4] = Half life in DMSO/aqueous buffer assessed as N-(2-(4-(benzyloxy)-3-methoxybenzylamino)ethyl)thiophene-2-carboxamide formation; assay type: physicochemical

| Kb [1] [µM] | IC50 [1] [µM] | Structure (SMILES) | also measured |
| --- | --- | --- | --- |
| > 5 |  | CCN(C(=O)c1ccccc1OCc1ccccc1)[C@@H]1CCC[C@H](NC(C)=O)C1 (racemic) |  |
| 0.0078 |  | COc1cc(CN(CCN)C(=O)O[C@@H](C)c2ccccc2)ccc1OCc1ccccc1 |  |
|  |  | O=C1NC(c2cccc([N+](=O)[O-])c2)=CCN1c1ccccc1O [ICILLIN] | EC50 [1]: 0.3 µM |
| 2.25 | 2.01 | N[C@H]1CCC[C@@H](N(C(=O)c2ccccc2OCc2ccccc2)C2CC2)C1 (racemic) |  |
| 0.0563 | 0.0762 | CCN(C(=O)c1ccccc1OCc1ccccc1)[C@@H]1CCC[C@H](N)C1 | microsomal CLint [2]: < 8 µL/min/mg; logD [3]: 0.6; inhibition (Rattus norvegicus): 61% |
| 0.665 | 0.593 | N[C@H]1CCC[C@@H](N(CC2CC2)C(=O)c2ccccc2OCc2ccccc2)C1 (racemic) |  |
| 0.367 | 0.435 | CCN(C(=O)c1ccccc1OCc1ccccc1F)[C@H]1CCC[C@@H](N)C1 |  |
| 2.6 |  | CCN(C(=O)c1ccccc1OCc1ccccc1)[C@@H]1CC[C@@H](N)C1 (racemic) |  |
| 1.25 | 1.85 | CCN(C(=O)c1ccccc1OCc1ccccc1C#N)C1CCCC(N)C1 (racemic) |  |
| 1.13 |  | CCN(C(=O)c1ccccc1OCc1ccccc1)[C@H]1CCC[C@@H](N)C1 |  |
| > 2 |  | CCN(C(=O)c1cnccc1OCc1ccccc1)[C@@H]1CCC[C@H](N)C1 (racemic) |  |
| 0.491 | 0.493 | CCN(C(=O)c1ccccc1OCc1cccc(C#N)c1)C1CCCC(N)C1 (racemic) |  |
| 4.86 |  | CCN(C(=O)c1ccccc1OCc1ccccc1)C1CCCNC1 (configuration not stated) |  |
| > 5 |  | CCN(C(=O)c1ccccc1OCc1ccccc1)C1CCNC1 (configuration not stated) |  |
| > 5 |  | CCN(C(=O)c1ccccc1OCc1ccccc1)[C@@H]1CC[C@H](N)C1 (racemic) |  |
| 3.67 | 3.15 | CN(C(=O)c1ccccc1OCc1ccccc1)[C@@H]1CCC[C@H](N)C1 (racemic) |  |
| 4.59 | 6.78 | CCN(C(=O)c1ccccc1OCc1ccc(C#N)cc1)C1CCCC(N)C1 (racemic) |  |
| > 2 |  | CCN(C(=O)c1ccccc1OCC(C)C)[C@@H]1CCC[C@H](N)C1 (racemic) |  |
| 1.56 | 1.4 | CCCCN(C(=O)c1ccccc1OCc1ccccc1)[C@@H]1CCC[C@H](N)C1 (racemic) |  |
| 0.0084 |  | COc1cc(CN(CCN)C(=O)c2cccs2)ccc1OCc1ccccc1 | t1/2 [4]: < 2 h |
| 0.013 | 0.0299 | CCN(C(=O)c1ccccc1OCc1ccccc1Cl)[C@@H]1CCC[C@H](N)C1 |  |
| > 10 |  | O=C(c1ccccc1OCc1ccccc1)N1CCNCC1 |  |
| 1.43 | 1.23 | CCCN(C(=O)c1ccccc1OCc1ccccc1)[C@@H]1CCC[C@H](N)C1 (racemic) |  |

| Kb [1] [µM] | IC50 [1] [µM] | Structure (SMILES) | also measured |
| --- | --- | --- | --- |
| > 2 |  | CCN(C(=O)c1cccnc1OCc1ccccc1)[C@@H]1CCC[C@H](N)C1 (racemic) |  |
| > 10 |  | NC1CCN(C(=O)c2ccccc2OCc2ccccc2)C1 (configuration not stated) |  |
| < 0.1 |  | CCN(C(=O)c1ccccc1OCc1ccccc1)C1CCCC(N)C1 (racemic) |  |
| 0.0966 | 0.0969 | CCN(C(=O)c1ccccc1OCc1cccc(Cl)c1)C1CCCC(N)C1 (racemic) |  |
| > 10 |  | NN1CCN(C(=O)c2ccccc2OCc2ccccc2)CC1 |  |
| 0.072 | 0.0854 | CCN(C(=O)c1ccccc1OCc1ccccc1Cl)[C@H]1CCC[C@@H](N)C1 |  |
| 0.0178 | 0.0211 | CCN(C(=O)c1ccccc1OCc1ccccc1F)[C@@H]1CCC[C@H](N)C1 | microsomal CLint [2]: < 8 µL/min/mg; logD [3]: 0.7 |
| > 2 |  | CCN(C(=O)c1ccncc1OCc1ccccc1)[C@@H]1CCC[C@H](N)C1 (racemic) |  |
| 1.4 |  | CCN(C(=O)c1ccccc1OCc1ccccc1)[C@@H]1CCC[C@@H](N)C1 (racemic) |  |
| 0.443 | 1.24 | NCCN(Cc1cccs1)C(=O)c1ccccc1OCc1ccccc1 | microsomal CLint [2]: 149 µL/min/mg; logD [3]: 1.6 |
| 0.214 | 0.254 | CCN(C(=O)c1ccccc1OCc1ccc(Cl)cc1)[C@H]1CCC[C@@H](N)C1 |  |
| > 10 |  | O=C(c1ccccc1OCc1ccccc1)N1C[C@H]2CNC[C@H]2C1 |  |
| 0.0161 | 0.0193 | CCN(C(=O)c1ccccc1OCc1ccc(Cl)cc1)[C@@H]1CCC[C@H](N)C1 | microsomal CLint [2]: < 10 µL/min/mg; logD [3]: 1.3 |
| 0.0127 | 0.0151 | CCN(C(=O)c1ccccc1OCc1ccccc1C)[C@@H]1CCC[C@H](N)C1 |  |
| > 2 |  | CCN(C(=O)c1ccccc1-c1ccccc1)[C@@H]1CCC[C@H](N)C1 (racemic) |  |
| 0.28 |  | CCN(C(=O)c1ccccc1COc1ccccc1)[C@@H]1CCC[C@H](N)C1 (racemic) |  |
| 0.246 | 0.291 | CCN(C(=O)c1ccccc1OCc1ccccc1C)[C@H]1CCC[C@@H](N)C1 |  |
| > 2 |  | CCN(C(=O)c1ccccc1Cc1ccccc1)[C@@H]1CCC[C@H](N)C1 (racemic) |  |
|  |  | COc1ccc(NC(=O)[C@@H]2C[C@H](C)CC[C@H]2C(C)C)cc1 [ACOLTREMON] | EC50 [1]: 0.04 µM |
| > 5 |  | CCN(C(=O)c1ccccc1OCc1ccccc1)C1CCNCC1 |  |
| 0.794 | 1.36 | N[C@H]1CCC[C@@H](N(C(=O)c2ccccc2OCc2ccccc2)C2CCC2)C1 (racemic) |  |
| 5.13 | 8.78 | CC(C)N(C(=O)c1ccccc1OCc1ccccc1)[C@@H]1CCC[C@H](N)C1 (racemic) |  |
| > 10 |  | CN(C(=O)c1ccccc1OCc1ccccc1)[C@@H]1CCNC1 |  |
